In ChEMBL document CHEMBL4130438, “6,7-Seco-ent-Kauranoids Derived from Oridonin as Potential Anticancer Agents” (J Nat Prod, 2017) one finds IC50, Activity and inhibition in vivo data, which are given here for 19 molecules.

Experiment [1] has as its system Bel-7402. The experiment in a line: Antiproliferative activity against human Bel7402 cells after 72 hrs by MTT assay. The experiment is classed as functional, cell-based. The note with it: Bel-7402, 72 h. An outline of the steps:
(§1)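 Cells pre-incubated 24 h at 37 °C, 5% CO2 in 96-well plates, then exposed to a range of compound concentrations (DMSO ≤0.25%) for 72 h. Viable cells read by MTT colour at 570 nm. Performed in quadruplicate, repeated three times. IC50 reported as means ± SD, n = 3.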
(In general: Formazan colour is commonly taken as a measure of viable cells.)

The subject of another experiment is MGC-803. In words: Antiproliferative activity against human MGC803 cells after 72 hrs by MTT assay. The experiment is classed as functional, cell-based. The following applies: MGC-803, 72 h. The gist of the method: as §1
A further experiment concerns K562. The experiment in a line: Antiproliferative activity against human K562 cells after 72 hrs by MTT assay. The following applies: K562, 72 h. The format is functional, cell-based. The gist of the method: as §1
The subject of experiment [2] is MCF7. In words: Antiproliferative activity against human MCF7 cells after 72 hrs by MTT assay. The format is functional, cell-based. The following applies: MCF7, 72 h. The gist of the method: as §1
The test system of experiment [3] is Bel-7402. The experiment in a line: Cytotoxicity against human Bel7402 cells assessed as decrease in cell viability after 24 hrs by LDH release assay. The format is functional, cell-based. The gist of the method: (§2)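 MCF-7 and Bel-7402 cells seeded at ~5 × 10^3 per well for 24 h, then exposed to compounds. LDH released into the medium measured with CytoTox-ONE reagent (10 min, ambient temperature) followed by stop solution. Fluorescence read at ex 560/em 590 nm.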

In a further experiment the test system is KB 3-1. In words: Antiproliferative activity against human KB-3-1 cells after 48 hrs by MTT assay. The experiment is classed as functional, cell-based.
The species named for a further experiment is Homo sapiens. In words: Antiproliferative activity against human KB/CP4 cells after 48 hrs by MTT assay. The experiment is classed as functional, cell-based.
In experiment [4] the test system is MCF7. In words: Cytotoxicity against human MCF7 cells assessed as decrease in cell viability after 24 hrs by LDH release assay. The experiment is classed as functional, cell-based. The gist of the method:
as §2

In another experiment the test system is H22. The experiment in a line: Antitumor activity against […] cells xenografted in ICR mouse assessed as inhibition of tumor volume at 20 mg/kg, iv qd administered for 14 consecutive days measured every 2 days relative to control. The format is functional. The note with it: 14 days. An outline of the steps: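 Male ICR mice, five weeks old, implanted s.c. in the right flank with 1 × 10^6 H22 cells. After 7 days, randomised into groups of eight. Given i.v. once daily for 14 days, 10 or 20 mg/kg in 10% DMF/2% poloxamer/88% saline; negative controls received 0.9% saline i.v., positive control 20 mg/kg oridonin. Body weight and tumour volume (L × W²/2) recorded every 2 days. Tumours excised and weighed at sacrifice; inhibition (%) = (1 − treated/control mean tumour weight) × 100.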
For orientation: In xenograft studies the graft and the host belong to different species.

Activity calls are given as the source filed them. The rule behind the calls is not given here.

Turning to `C=C1C(=O)[C@@]23C(=O)OC[C@]4([C@@H]5O[C@@H]5CC(C)(C)[C@H]4C=O)[C@@H]2CC[C@@H]1[C@H]3O`, the IC50 with Bel-7402 [1] is 4600 nM; in the experiment on MGC-803 it was more than 10 µM; with K562 it was more than 10000 nM; with MCF7 [2] it was more than 10 µM.

As to `C=C1C(=O)[C@@]23C(=O)OC[C@]4(C=CCC(C)(C)[C@H]4C=O)[C@@H]2CC[C@@H]1[C@H]3OC(=O)/C=C/c1ccccc1`, the IC50 was 1500 nM in the experiment with Bel-7402 [1], 0.95 µM in the experiment on MGC-803, 1300 nM in the experiment on K562 and 1.5 µM with MCF7 [2].

For `C=C1C(=O)[C@@]23C(=O)OC[C@]4(C=CCC(C)(C)[C@H]4C=O)[C@@H]2CC[C@@H]1[C@H]3O`, the result with Bel-7402 [3] and in the experiment with MCF7 [4] was inactive. Moreover, the IC50 amounted to 2500 nM in the experiment on Bel-7402 [1], 3 µM with MGC-803, 4200 nM with K562 and 6.4 µM in the experiment with MCF7 [2]. Moreover, the result in the experiment on KB 3-1 and in the experiment filed under Homo sapiens was Active.

Turning to `C=C1C(=O)[C@@]23C(=O)OC[C@]4(C=CCC(C)(C)[C@H]4C=O)[C@@H]2CC[C@@H]1[C@H]3OS(C)(=O)=O`, the IC50 with Bel-7402 [1] stood at 1300 nM; with MGC-803 it was 2.8 µM; in the experiment on K562, 1900 nM; with MCF7 [2] it was 2 µM.

With `C=C1C(=O)[C@]23[C@H](O)[C@H]1CC[C@H]2[C@@]12CO[C@@]3(O)[C@@H](O)[C@@H]1C(C)(C)CC[C@@H]2OS(C)(=O)=O`, the IC50 in the experiment with Bel-7402 [1] was determined as 2700 nM; in the experiment with MGC-803, 3.9 µM; in the experiment on K562, 3200 nM; with MCF7 [2], 3.9 µM.

For `C=C1C(=O)[C@]23[C@H](O)[C@H]1CC[C@H]2[C@@]12CO[C@]3(O)[C@@H](O)[C@@H]1C(C)(C)CC[C@@H]2O` [ORIDONIN], the inhibition in vivo at 20 mg/kg in the experiment on H22 was found to be 51.2%. For the same molecule, the IC50 in the experiment with Bel-7402 [1] was more than 10000 nM; in the experiment with MGC-803 it was 4.5 µM; in the experiment on K562, 5100 nM; with MCF7 [2], 9.1 µM.

Consider `C=C1C(=O)[C@@]23C(=O)OC[C@]4([C@@H](OS(C)(=O)=O)CCC(C)(C)[C@H]4C=O)[C@@H]2CC[C@@H]1[C@H]3OC(=O)CCCC`, for which the IC50 in the experiment with Bel-7402 [1] is 2200 nM; with MGC-803, 3.2 µM; in the experiment on K562, 4500 nM; in the experiment on MCF7 [2] it was 3.7 µM.

`C=C1C(=O)[C@@]23C(=O)OC[C@]4(C=CCC(C)(C)[C@H]4C=O)[C@@H]2CC[C@@H]1[C@H]3OC(=O)c1cnccn1`: the IC50 in the experiment on Bel-7402 [1] worked out at 1300 nM; in the experiment with MGC-803 it was 2.8 µM; in the experiment with K562 it was 2900 nM; with MCF7 [2], 3.5 µM.

For the molecule `C=C1C(=O)[C@@]23C(=O)OC[C@]4(C=CCC(C)(C)[C@H]4C=O)[C@@H]2CC[C@@H]1[C@H]3OC(C)=O`, the IC50 in the experiment on Bel-7402 [1] came to 570 nM; with MGC-803 it was 0.95 µM; in the experiment with K562 it was 630 nM; with MCF7 [2] it was 1 µM.

For the molecule `C=C1C(=O)[C@@]23C(=O)OC[C@]4([C@@H](OS(C)(=O)=O)CCC(C)(C)[C@H]4C=O)[C@@H]2CC[C@@H]1[C@H]3O`, the IC50 in the experiment with Bel-7402 [1] is more than 10000 nM; in the experiment on MGC-803, more than 10 µM; in the experiment on K562, more than 10000 nM; in the experiment on MCF7 [2] it was more than 10 µM.

For `C=C1C(=O)[C@@]23C(=O)OC[C@]4([C@@H](OS(C)(=O)=O)CCC(C)(C)[C@H]4C=O)[C@@H]2CC[C@@H]1[C@H]3OC(=O)c1ccc(F)cc1`, the IC50 in the experiment with Bel-7402 [1] turned out to be 3100 nM; in the experiment with MGC-803, 4.5 µM; with K562 it was 6200 nM; in the experiment on MCF7 [2], 5.5 µM.

Turning to `C=C1C(=O)[C@@]23C(=O)OC[C@]4(C=CCC(C)(C)[C@H]4C=O)[C@@H]2CC[C@@H]1[C@H]3OC(=O)c1ccco1`, the IC50 in the experiment with Bel-7402 [1] was determined as 840 nM; in the experiment with MGC-803, 1.3 µM; with K562, 780 nM; in the experiment on MCF7 [2], 1.2 µM.

On to `C=C1C(=O)[C@@]23C(=O)OC[C@]4(C=CCC(C)(C)[C@H]4C=O)[C@@H]2CC[C@@H]1[C@H]3OC(=O)c1cccc(C)c1`, for which the IC50 amounted to 3600 nM with Bel-7402 [1], 2.4 µM in the experiment on MGC-803, 550 nM in the experiment on K562 and 1.1 µM in the experiment with MCF7 [2].

For the molecule `C=C1C(=O)[C@@]23C(=O)OC[C@]4(C=CCC(C)(C)[C@H]4C=O)[C@@H]2CC[C@@H]1[C@H]3OC(=O)c1ccc([N+](=O)[O-])cc1`, the IC50 in the experiment on Bel-7402 [1] was more than 10000 nM; in the experiment on MGC-803, 7.3 µM; with K562, 1000 nM; in the experiment with MCF7 [2] it was 6.4 µM.

Turning to `C=C1C(=O)[C@@]23C(=O)OC[C@]4(C=CCC(C)(C)[C@H]4C=O)[C@@H]2CC[C@@H]1[C@H]3OC(=O)/C=C/c1cccc([N+](=O)[O-])c1`, the IC50 turned out to be 5100 nM in the experiment with Bel-7402 [1], 2.9 µM in the experiment with MGC-803, 1400 nM with K562 and 2.2 µM in the experiment with MCF7 [2].

Consider `C=C1C(=O)[C@@]23C(=O)OC[C@]4([C@@H](OS(C)(=O)=O)CCC(C)(C)[C@H]4C=O)[C@@H]2CC[C@@H]1[C@H]3OS(C)(=O)=O`, for which the IC50 in the experiment on Bel-7402 [1] is 3800 nM; with MGC-803 it was 8.8 µM; with K562, 1200 nM; with MCF7 [2], 9.5 µM.

In the case of `C=C1C(=O)[C@@]23C(=O)OC[C@]4([C@@H](OS(C)(=O)=O)CCC(C)(C)[C@H]4C=O)[C@@H]2CC[C@@H]1[C@H]3OC(=O)c1ccco1`, the IC50 with Bel-7402 [1] was 1100 nM; in the experiment on MGC-803 it was 3.4 µM; in the experiment with K562, 1700 nM; in the experiment on MCF7 [2] it was 2.9 µM.

Turning to `C=C1C(=O)[C@@]23C(=O)OC[C@]4(C=CCC(C)(C)[C@H]4C=O)[C@@H]2CC[C@@H]1[C@H]3OC(=O)CCCC`, the IC50 was 2200 nM in the experiment on Bel-7402 [1], 4.3 µM with MGC-803, 5500 nM in the experiment on K562 and 3.3 µM in the experiment on MCF7 [2].

Turning to `C=C1C(=O)[C@@]23C(=O)OC[C@]4(C=CCC(C)(C)[C@H]4C=O)[C@@H]2CC[C@@H]1[C@H]3OC(=O)CC`, the IC50 in the experiment with Bel-7402 [1] is 7100 nM; in the experiment with MGC-803, 7.3 µM; in the experiment with K562, 1200 nM; with MCF7 [2], 3.4 µM.

In general, IC50 refers to the concentration at which inhibition is half-maximal. A lower IC50 goes with higher potency. As a reminder, the inhibition in vivo is the percentage by which the read-out fell short of the control.
